Test results reported in ChEMBL document CHEMBL3102846 (Eur J Med Chem, 2014).

Key:
HEK293T (human) = experiment: Cytotoxicity against human HEK293T cells at dual luciferase reporter gene assay EC50 after 24 hrs by MTS assay
[1] = Inhibition of Wnt3A/beta-catenin signaling in HEK293 cells at 10 uM after 24 hrs by firefly/renilla dual luciferase reporter gene assay relative to vehicle-treated control; assay type: cell-based; parameters: scale not given: the % may be the effect or the level left; details: Homo sapiens
How it was run: (§1)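 HEK293T cells were co-transfected with TOPglow (or FOPglow) plus pCMV Renilla. At 20 h they were reseeded at 18×10^3/well and treated for 24 h with Wnt-3A conditioned medium (from L-Wnt-3A cells) plus analogs (0.01–20 µM; DMSO ≤0.1%). Firefly/Renilla dual-luciferase ratios were expressed as % of DMSO under Wnt-3A. EC50 was taken from sigmoidal concentration–response fits; three independent experiments.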

[2] = Inhibition of Wnt3A/beta-catenin signaling in HEK293 cells at 1 uM after 24 hrs by firefly/renilla dual luciferase reporter gene assay relative to vehicle-treated control; assay type: cell-based; parameters: scale not given: the % may be the effect or the level left; details: Homo sapiens
How it was run: as §1

[3] = Inhibition of Wnt3A/beta-catenin signaling in HEK293 cells at 20 uM after 24 hrs by firefly/renilla dual luciferase reporter gene assay relative to vehicle-treated control; assay type: cell-based; parameters: scale not given: the % may be the effect or the level left; details: Homo sapiens
How it was run: as §1

[4] = Inhibition of Wnt3A/beta-catenin signaling in HEK293 cells after 24 hrs by firefly/renilla dual luciferase reporter gene assay; assay type: cell-based; details: Homo sapiens, HEK293, 24 h
How it was run: as §1

[5] = Inhibition of Wnt3A/beta-catenin signaling-mediated Tcf4 transcriptional activity in human HEK293T cells at dual luciferase reporter gene assay EC50 after 24 hrs by FOPglow reporter gene assay; parameters: scale not given: the % may be the effect or the level left
[6] = Inhibition of Wnt3A/beta-catenin signaling in HEK293 cells at 5 uM after 24 hrs by firefly/renilla dual luciferase reporter gene assay relative to vehicle-treated control; assay type: cell-based; parameters: scale not given: the % may be the effect or the level left; details: Homo sapiens
How it was run: as §1

[7] = Inhibition of Wnt3A/beta-catenin signaling in HEK293 cells after 24 hrs by firefly/renilla dual luciferase reporter gene assay relative to curcumin; assay type: cell-based; details: Homo sapiens
How it was run: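 EC50s came from the HEK293T TOPglow/Renilla dual-luciferase assay with Wnt-3A conditioned medium and 24 h compound exposure (0.01–20 µM), using sigmoidal fits; three independent experiments.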

EC50 [4] [µM]	Structure (SMILES)	Activity (HEK293T (human)) [%]	activity [1] [%]	activity [2] [%]	activity [3] [%]	activity [5] [%]	activity [6] [%]	fold change (FC) [7]
3.1	O=C1/C(=C/c2ccccc2)CC/C1=C\c1ccccc1	83.5	25.3	82.7	18.4	82.9	41.5	6.7
	COc1cccc(/C=C/C(=O)/C=C/c2cccc(OC)c2)c1		103	100	103		114	
8.3	COc1ccc(/C=C/C(=O)/C=C(O)/C=C/c2ccc(OC)c(OC)c2)cc1OC	41.6	46.5	102		118	70	2.5
	COc1cc(/C=C/C(=O)c2ccc(O)c(OC)c2)ccc1O		86.9	112	69.6		115	
11	O=C(/C=C/c1ccccc1)c1ccccc1 [CHALCONE]		69	102	18.9	112	90.6	1.9
	O=C(/C=C/c1ccc(F)c(F)c1)/C=C/c1ccc(F)c(F)c1		110	103	111		100	
	O=C(/C=C/c1ccc(O)cc1)c1ccc(O)cc1		70.9	92.7	68.3		89.6	
2	O=C1/C(=C/c2ccccc2)CCC/C1=C\c1ccccc1 [2,6-DIBENZYLIDENECYCLOHEXANONE]	100	40.6	85.8	39	90.7	49.6	10.1
	O=C(/C=C/c1ccc(F)c(F)c1)c1ccc(F)c(F)c1		90.2	117	59.1		112	
	COc1cccc(/C=C/C(=O)c2cccc(OC)c2)c1		111	107	72.9		108	
	COc1cccc(/C=C/C(=O)/C=C(O)/C=C/c2cccc(OC)c2)c1		108	97.7	101		107	
0.9	O=C1/C(=C/c2ccccc2F)CCC/C1=C\c1ccccc1F	87	14.5	57.7	20.9	93	21.9	22.8
	O=C(/C=C(O)/C=C/c1ccccc1)/C=C/c1ccccc1		107	109	97.2		104	
2.6	COc1cc(/C=C2\CCC/C(=C\c3ccc(O)c(OC)c3)C2=O)ccc1O [CYCLOVALONE]		21.3	86.1		87.6	28.9	7.9
	O=C1/C(=C/c2cccc(F)c2)CC/C1=C\c1cccc(F)c1		109	124	103		119	
	COc1cccc(/C=C2\CCC/C(=C\c3cccc(OC)c3)C2=O)c1		72.7	93.3	81.5		60.7	
	O=C(/C=C(O)/C=C/c1ccc(F)c(F)c1)/C=C/c1ccc(F)c(F)c1		89.2	83.3	93.1		92.2	

EC50 [4] [µM]	Structure (SMILES)	Activity (HEK293T (human)) [%]	activity [1] [%]	activity [2] [%]	activity [3] [%]	activity [5] [%]	activity [6] [%]	fold change (FC) [7]
	O=C1/C(=C/c2ccc(F)c(F)c2)CCC/C1=C\c1ccc(F)c(F)c1		118	94.5	114		126	
	O=C(/C=C/c1ccccc1)/C=C/c1ccccc1		79.7	93	77.9		82.7	
	O=C1/C(=C/c2cccc(F)c2)CCC/C1=C\c1cccc(F)c1		105	96.1	104		119	
	O=C1/C(=C/c2ccc(F)c(F)c2)CC/C1=C\c1ccc(F)c(F)c1		60.2	71	59.5		73.1	
17.1	COc1ccc(/C=C2\CC/C(=C\c3ccc(OC)c(OC)c3)C2=O)cc1OC		55.5	88.9	39.2	85.2	65.9	1.2
5.9	COc1cc(/C=C2\CC/C(=C\c3ccc(O)c(OC)c3)C2=O)ccc1O		37.5	91.6	13.3	90.8	54.1	3.5
	COc1cc(/C=C/C(=O)/C=C/c2ccc(O)c(OC)c2)ccc1O		110	118	90.4		111	
3.9	COc1ccc(/C=C/C(=O)c2ccc(OC)c(O)c2)cc1O	87.2	42	95.7	25.7	131	53.9	5.3
	COc1ccc(/C=C/C(=O)c2ccc(OC)c(OC)c2)cc1OC		60.3	95	41.6		86.6	
	O=C(/C=C/c1ccc(O)cc1)CC(=O)/C=C/c1ccc(O)cc1		72.5	100	69.1		77.7	
	O=C1/C(=C/c2ccccc2F)CC/C1=C\c1ccccc1F		85.3	80	72.8		75.7	
	COc1cccc(/C=C2\CC/C(=C\c3cccc(OC)c3)C2=O)c1		72	92.3	61.3		72.7	
15.9	COc1ccc(/C=C2\CCC/C(=C\c3ccc(OC)c(OC)c3)C2=O)cc1OC	62.1	62.8	97.7	40.8	104	64.3	1.3
	O=C1/C(=C/c2ccc(F)cc2)CC/C1=C\c1ccc(F)cc1		105	120	108		112	
	O=C1/C(=C/c2ccc(F)cc2)CCC/C1=C\c1ccc(F)cc1		61.6	70.3	60.2		65.2	
	COc1ccc(/C=C/C(=O)/C=C/c2ccc(OC)c(OC)c2)cc1OC		109	107	103		108	
	COc1ccc(/C=C/C(=O)/C=C(O)/C=C/c2ccc(OC)c(O)c2)cc1O		105	99.7	113		110	
